The text below walks through data of ChEMBL document CHEMBL4602616, “Design, synthesis and biological evaluation of novel indole-based oxalamide and aminoacetamide derivatives as tubulin polymerization inhibitors” (Bioorg Med Chem Lett, 2020).

Molecules are shown by their SMILES. Active and inactive are the calls of the source. The rule behind the calls is not given here. Where only a bound is given, the exact number is not on record here.

Experiment [1] concerns HeLa. Nature of the experiment: Antiproliferative activity against human HeLa cells assessed as reduction in cell growth after 48 hrs by MTT assay. The experiment is classed as functional, cell-based.
Experiment [2] addresses T1, Tubulin (Homo sapiens) (UniProt P68371+Q9H4B7+P0DPH7+P68366+Q13509+Q71U36+P04350+Q3ZCM7+P07437+P68363+Q9BQE3+Q6PEY2+Q13885+Q9BVA1+Q9BUF5). As to the kind of experiment: Inhibition of tubulin polymerization (unknown origin) at 10 uM relative to control. It counts as protein-complex assay. Summed up: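 In vitro tubulin polymerization measured with compounds at a final concentration of 10 μM; result given as percent inhibition.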

The subject of a further experiment is HCT-116. As to the kind of experiment: Antiproliferative activity against human HCT116 cells assessed as reduction in cell viability. It counts as functional, cell-based.
A further experiment has as its system PC-3. Nature of the experiment: Antiproliferative activity against human PC3 cells assessed as reduction in cell viability. The experiment is classed as functional, cell-based.
In experiment [3] the test system is HeLa. As to the kind of experiment: Induction of cell cycle arrest in human HeLa cells assessed as accumulation at G2/M phase at 15 uM after 24 hrs by PI staining based flow cytometric analysis (reference value: 11.76%). It counts as functional. Background: In flow cytometry, cells or beads pass a laser one at a time.
Experiment [4] has as its system HeLa. Nature of the experiment: Induction of cell cycle arrest in human HeLa cells assessed as accumulation at G0/G1 phase at 7.5 uM after 24 hrs by PI staining based flow cytometric analysis (reference value: 69.86%). The experiment is classed as functional.
For experiment [5], the system named is HeLa. Nature of the experiment: Induction of cell cycle arrest in human HeLa cells assessed as accumulation at S phase at 7.5 uM after 24 hrs by PI staining based flow cytometric analysis (reference value: 18.38%). The experiment is classed as functional.
The subject of experiment [6] is HeLa. As to the kind of experiment: Induction of cell cycle arrest in human HeLa cells assessed as accumulation at G2/M phase at 7.5 uM after 24 hrs by PI staining based flow cytometric analysis (reference value: 11.76%). The experiment is classed as functional.
Experiment [7] has as its system HeLa. As to the kind of experiment: Induction of cell cycle arrest in human HeLa cells assessed as debris content at 7.5 uM after 24 hrs by PI staining based flow cytometric analysis (reference value: 0.05%). It counts as functional.
In experiment [8] the test system is HeLa. As to the kind of experiment: Induction of cell cycle arrest in human HeLa cells assessed as accumulation at G2/M phase at 30 uM after 24 hrs by PI staining based flow cytometric analysis (reference value: 11.76%). The experiment is classed as functional.
Experiment [9] deals with HeLa. Nature of the experiment: Induction of cell cycle arrest in human HeLa cells assessed as debris content at 30 uM after 24 hrs by PI staining based flow cytometric analysis (reference value: 0.05%). It counts as functional.
The subject of experiment [10] is HeLa. As to the kind of experiment: Induction of cell cycle arrest in human HeLa cells assessed as debris content at 15 uM after 24 hrs by PI staining based flow cytometric analysis (reference value: 0.05%). The experiment is classed as functional.
The subject of experiment [11] is HeLa. As to the kind of experiment: Induction of cell cycle arrest in human HeLa cells assessed as accumulation at G0/G1 phase at 15 uM after 24 hrs by PI staining based flow cytometric analysis (reference value: 69.86%). It counts as functional.
In experiment [12] the test system is HeLa. Nature of the experiment: Induction of cell cycle arrest in human HeLa cells assessed as accumulation at S phase at 30 uM after 24 hrs by PI staining based flow cytometric analysis (reference value: 18.38%). The experiment is classed as functional.
Experiment [13] concerns HeLa. Nature of the experiment: Induction of cell cycle arrest in human HeLa cells assessed as accumulation at S phase at 15 uM after 24 hrs by PI staining based flow cytometric analysis (reference value: 18.38%). It counts as functional.
The target in experiment [14] is T1, Tubulin (Homo sapiens). As to the kind of experiment: Inhibition of tubulin polymerization in human HeLa cells assessed as disruption of beta tubulin at 15 to 30 uM after 12 hrs by immunofluorescence based confocal microscopy. It counts as cell-based. The essentials:
(§1)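 HeLa cells grown on glass coverslips, incubated with compound at 15 or 30 μM for 12 h, then fixed; α- and β-tubulin visualized by immunocytochemistry and confocal microscopy, compared with untreated cells.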

In experiment [15] the target is T1, Tubulin (Homo sapiens). Nature of the experiment: Inhibition of tubulin polymerization in human HeLa cells assessed as disruption of alpha tubulin at 15 to 30 uM after 12 hrs by immunofluorescence based confocal microscopy. It counts as cell-based. Summed up: as §1
Experiment [16] concerns HeLa. Nature of the experiment: Induction of cell cycle arrest in human HeLa cells assessed as accumulation at G0/G1 phase at 30 uM after 24 hrs by PI staining based flow cytometric analysis (reference value: 69.86%). The experiment is classed as functional.
The target of experiment [17] is T1, Tubulin (Homo sapiens). As to the kind of experiment: Inhibition of tubulin polymerization in human HeLa cells assessed as microtubule spindle shrinkage around nucleus at 15 to 30 uM after 12 hrs by immunofluorescence based confocal microscopy. It counts as cell-based. Summed up:
as §1

Experiment [18] relates to HeLa. Nature of the experiment: Induction of cell cycle arrest in human HeLa cells assessed as accumulation of cells at G2/M phase after 24 hrs by PI-staining based flow cytometric analysis. The experiment is classed as functional.
Experiment [19] concerns the target T1, Tubulin (Homo sapiens). As to the kind of experiment: Inhibition of tubulin polymerization in human HeLa cells assessed as cell membrane rounding at 15 to 30 uM after 12 hrs by immunofluorescence based confocal microscopy. The essentials:
as §1

The subject of experiment [20] is HeLa. Nature of the experiment: Antiproliferative activity against human HeLa cells assessed as reduction in cell viability. It counts as functional, cell-based.

On to `Cc1ccc2c(NC(=O)C(=O)Nc3ccccc3)c(C(=O)c3ccccc3)[nH]c2c1`, for which, in the experiment with HeLa [1], the IC50 (usually the midpoint of a concentration-inhibition curve) was 55.2 µM.
Still for that read-out and setting: in the case of `O=C(Nc1ccncc1)C(=O)Nc1c(C(=O)c2ccco2)[nH]c2ccccc12` it was 56.8 µM.
With `O=C(Nc1ccncc1)C(=O)Nc1c(C(=O)c2ccco2)[nH]c2cc(Cl)ccc12`, in the experiment on HeLa [1], the concentration for half-maximal inhibition (IC50) stood at 21.8 µM.
On the same count and under the same terms, in the case of `O=C(Nc1ccccc1)C(=O)Nc1c(C(=O)C2CC2)[nH]c2ccccc12` it was more than 100 µM; in that of `Cc1ccc(C(=O)c2[nH]c3ccccc3c2NC(=O)CNc2ccccc2C)cc1`, 31.1 µM.
Regarding `O=C(Nc1ccccc1)C(=O)Nc1c[nH]c2ccccc12`, in the experiment on HeLa [1], the IC50 was 76.7 µM.
The same measure, in the same setting: in the case of `CC(=O)c1[nH]c2cc(Cl)ccc2c1NC(=O)C(=O)Nc1ccncc1` it was 69.6 µM; in that of `O=C(Nc1ccccc1)C(=O)Nc1c(C(=O)c2ccccc2)[nH]c2cc(Cl)ccc12`, 29.2 µM.
With `COc1ccc(NCC(=O)Nc2c(C(=O)c3ccc(OC)cc3)[nH]c3ccccc23)cc1`, the inhibition (as a rule, the share of the control response that was lost under treatment) against Tubulin (Homo sapiens) [2] was found to be 7%. Moreover, the IC50 in the experiment with HeLa [1] amounted to 16.2 µM; in the experiment on HCT-116, 46.9 µM; in the experiment on PC-3, 43.7 µM.
With `Cc1ccc2c(NC(=O)C(=O)Nc3ccncc3)c(C(=O)C3CC3)[nH]c2c1`, in the experiment with HeLa [1], the IC50 is more than 100 µM.
As to `COc1ccc(C(=O)c2[nH]c3cc(Cl)ccc3c2NC(=O)CNc2ccc(F)cc2)cc1`, the inhibition against Tubulin (Homo sapiens) [2] worked out at 43%. Further, the 50% inhibitory concentration (IC50) is 16.7 µM in the experiment on HeLa [1], 18.2 µM in the experiment with HCT-116 and 21.8 µM in the experiment with PC-3.
With `O=C(CNc1ccccc1)Nc1c(C(=O)c2ccccc2)[nH]c2cc(Cl)ccc12`, the Activity in the experiment with HeLa [3] is listed as 20.7%; in the experiment with HeLa [4] it was 68.1%; in the experiment with HeLa [5], 17.7%; in the experiment with HeLa [6], 14.2%; in the experiment on HeLa [7], 0.04%; with HeLa [8] it was 25.2%. For the same molecule, the Activity with HeLa [9] is recorded as 0.07%; in the experiment on HeLa [10] it was 0%; with HeLa [11], 64.57%; with HeLa [12], 10.56%; in the experiment with HeLa [13], 14.73%; in the experiment with HeLa [16], 64.24%. The Activity result in the experiment with HeLa [18] is “Dose-dependent effect”. The same molecule gave an inhibition on Tubulin (Homo sapiens) [2] of 46%. Further, the IC50 with HeLa [1] is 15.4 µM; in the experiment on HCT-116, 12 µM; with PC-3, 14.4 µM. The inhibition result at Tubulin (Homo sapiens) [14], on Tubulin (Homo sapiens) [15], at Tubulin (Homo sapiens) [17] and at Tubulin (Homo sapiens) [19] was “Active” each time.
On to `O=C(Nc1ccccc1)C(=O)Nc1c(C(=O)c2ccccc2)[nH]c2ccccc12`, for which the IC50 with HeLa [1] came to 62.9 µM.
Consider `COc1cc(NCC(=O)Nc2c(C(=O)c3ccccc3)[nH]c3cc(Cl)ccc23)cc(OC)c1OC`, for which the IC50 in the experiment with HeLa [1] is more than 100 µM.
Turning to `Cc1ccc2c(NC(=O)C(=O)Nc3ccncc3)c(C(=O)c3ccco3)[nH]c2c1`, the 50% inhibitory concentration (IC50) with HeLa [1] worked out at 56.9 µM.
For `O=C(Nc1ccncc1)C(=O)Nc1c(C(=O)C2CC2)[nH]c2cc(Cl)ccc12`, the IC50 in the experiment on HeLa [1] worked out at 80.7 µM.
Take `COc1ccc(C(=O)c2[nH]c3ccccc3c2NC(=O)CNc2ccccc2C)cc1`: the IC50 in the experiment on HeLa [1] worked out at 27.9 µM.
`O=C(Nc1ccncc1)C(=O)Nc1c(C(=O)c2ccccc2)[nH]c2ccccc12`: the half-inhibitory concentration (IC50) in the experiment with HeLa [1] was 85.3 µM.
Still for that read-out and setting: in the case of `O=C(Nc1ccncc1)C(=O)Nc1c(C(=O)c2ccccc2)[nH]c2cc(Cl)ccc12` it was more than 100 µM.
On the same count and under the same terms, with `Cc1ccc2c(NC(=O)C(=O)Nc3ccccc3)c(C(=O)C3CC3)[nH]c2c1` the figure was 82.3 µM.
For `O=C(Nc1ccncc1)C(=O)Nc1c[nH]c2ccccc12`, the IC50 with HeLa [1] was more than 100 µM.
With `COc1cc2c(c(OC)c1OC)-c1ccc(OC)c(=O)cc1[C@@H](NC(C)=O)CC2` [COLCHICINE], the 50% inhibitory concentration (IC50) turned out to be 0.03 µM in the experiment with HeLa [1] and 0.25 µM in the experiment on HCT-116.
On Tubulin (Homo sapiens) [2], `COc1ccc(C(=O)c2[nH]c3cc(Cl)ccc3c2NC(=O)CNc2ccc(C)cc2)cc1` returned an inhibition of 29%. In addition, the figures for the concentration for half-maximal inhibition (IC50) in the experiment on HeLa [1], in the experiment with HCT-116 and in the experiment on PC-3 were 18.3 µM, 20.4 µM and 15.8 µM, respectively.
On to `COc1ccc(C(=O)c2[nH]c3cc(Cl)ccc3c2NC(=O)CNc2cc(OC)c(OC)c(OC)c2)cc1`, for which, in the experiment on HeLa [1], the IC50 was more than 100 µM.
In the case of `Cc1ccc2c(NC(=O)C(=O)Nc3ccncc3)c(C(=O)c3ccccc3)[nH]c2c1`, the IC50 in the experiment on HeLa [1] was 75.1 µM.
In the case of `CC(=O)c1[nH]c2ccccc2c1NC(=O)C(=O)Nc1ccncc1`, the 50% inhibitory concentration (IC50) in the experiment with HeLa [1] came to 62.4 µM.
As to `O=C(Nc1ccncc1)C(=O)Nc1c(C(=O)C2CC2)[nH]c2ccccc12`, the IC50 with HeLa [1] was more than 100 µM.
In the case of `O=C(Nc1ccncc1)C(=O)c1cn(Cc2ccc(Cl)cc2)c2ccccc12` [INDIBULIN], the IC50 in the experiment with HeLa [20] came out at 0.115 µM.
Turning to `CC(=O)c1[nH]c2cc(C)ccc2c1NC(=O)C(=O)Nc1ccncc1`, in the experiment with HeLa [1], the IC50 was more than 100 µM.
Still for that read-out and setting: in the case of `O=C(Nc1ccccc1)C(=O)Nc1c(C(=O)C2CC2)[nH]c2cc(Cl)ccc12` it was more than 100 µM.
